# Source: PubChem
# Shown are actives, neighbours in structure and some others; about 4.1% of the full set was active somewhere.
# KCNK9 inh: blocks the human KCNK9 two-pore domain potassium channel. Q9NPC2. HEK293 KCNK9, FluxOR thallium flux fluorescence; active compounds read low. B-score at 10 µM. 1.2% of 310,000 active;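 active = ratio B-score over 3 SD below the library mean, with starting fluorescence within 5 SD of its mean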;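 also: negative B-score means less thallium flux so channel inhibition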
# KCNK3 block: human KCNK3 channel inhibition, primary screen; O14649; 0.84% of 340,000 active; CHO-KCNK3 thallium flux, FluxOR fluorescence; active compounds read low; B-score at 10 µM;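 active = B-score under library mean minus 4 SD, starting fluorescence ratio at most library mean plus 5 SD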;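 also: more negative B-score means stronger inhibition of thallium flux through KCNK3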
# KCC2 mod: KCC2 (human) Cl- transport modulation. B-score of Tl+ flux slope (higher = more flux/activation; lower = inhibition) at 10 µM. 2.2% of 190,000 active. Q9H2X9. KCC2 cells, thallium flux FluoZin-2 fluorescence;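 active = thallium flux slope and its plate-corrected score both differing from the plate sample mean at a set confidence after two filtering rounds, in either direction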;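 also: slope of fluorescence scaled to starting intensity during 10 to 20 s after thallium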
# Target sequence (Q9H2X9 whole entry, looked up): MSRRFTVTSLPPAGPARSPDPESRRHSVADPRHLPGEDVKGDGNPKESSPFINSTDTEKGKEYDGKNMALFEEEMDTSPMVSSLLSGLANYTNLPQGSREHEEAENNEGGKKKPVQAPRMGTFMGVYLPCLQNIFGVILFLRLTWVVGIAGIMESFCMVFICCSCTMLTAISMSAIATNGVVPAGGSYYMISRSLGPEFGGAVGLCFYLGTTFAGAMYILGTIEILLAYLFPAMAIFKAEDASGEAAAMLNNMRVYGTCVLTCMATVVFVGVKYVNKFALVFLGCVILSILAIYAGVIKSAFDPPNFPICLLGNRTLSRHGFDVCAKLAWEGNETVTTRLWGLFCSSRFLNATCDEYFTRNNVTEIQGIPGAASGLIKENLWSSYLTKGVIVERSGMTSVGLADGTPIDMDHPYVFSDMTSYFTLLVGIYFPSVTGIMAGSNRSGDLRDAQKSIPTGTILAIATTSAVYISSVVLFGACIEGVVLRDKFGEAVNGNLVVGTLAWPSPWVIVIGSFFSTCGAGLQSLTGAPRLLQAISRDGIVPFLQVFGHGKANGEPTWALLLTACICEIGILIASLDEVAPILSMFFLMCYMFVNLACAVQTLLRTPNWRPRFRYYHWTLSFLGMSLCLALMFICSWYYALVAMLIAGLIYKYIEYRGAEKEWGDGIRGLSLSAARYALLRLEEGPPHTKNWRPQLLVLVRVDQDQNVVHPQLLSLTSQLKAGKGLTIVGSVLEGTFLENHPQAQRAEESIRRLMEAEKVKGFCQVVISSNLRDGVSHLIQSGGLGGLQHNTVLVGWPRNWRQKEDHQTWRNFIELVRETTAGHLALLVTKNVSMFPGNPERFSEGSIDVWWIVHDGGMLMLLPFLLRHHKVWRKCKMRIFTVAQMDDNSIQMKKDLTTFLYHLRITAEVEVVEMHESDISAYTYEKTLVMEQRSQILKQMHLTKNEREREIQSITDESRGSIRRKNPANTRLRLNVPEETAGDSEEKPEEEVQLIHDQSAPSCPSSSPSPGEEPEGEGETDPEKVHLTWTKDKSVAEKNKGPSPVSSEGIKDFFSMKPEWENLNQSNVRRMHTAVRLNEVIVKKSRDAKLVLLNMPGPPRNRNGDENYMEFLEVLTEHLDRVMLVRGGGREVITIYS
# KCNQ1 act: human KCNQ1 channel potentiation or activation; P51787; CHO-K1 KCNQ1, thallium flux FluxOR fluorescence; active compounds read high; B-score at 10 µM; 0.35% of 310,000 active; AID 2648;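 active = fluorescence ratio B-score, a plate-corrected score, at least three library SD, with initial intensity B-score within 5 SD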
#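 Assay system: CHO-K1 cells stably expressing KCNQ1. Medium: assay buffer for compound exposure, DMSO matched across wells. Timing: 37 °C overnight plating, 90-min dark dye load, 20-min compound pretreatment. Signal: kinetic FluxOR fluorescence, 10 s baseline plus 110 s post-stimulus.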
# hERG rescue: hERG (human) protection from proarrhythmic block. Q12809. CHO-hERG, FluxOR thallium flux, dofetilide IC70 present. activation (rescue from dofetilide block), less the hit threshold, % at 10 µM. 0.51% of 310,000 active. AID 1511;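 active = activation above the mean of controls blocked by dofetilide plus 5 SD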;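 also: thallium influx through hERG after potassium depolarization seen as dye fluorescence rise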
# KCNQ1 block: blocks the human KCNQ1 potassium channel; P51787; CHO-K1 KCNQ1, FluxOR thallium flux fluorescence; active compounds read high; B-score at 10 µM; 1.3% of 310,000 active;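 active = compounds whose thallium flux B-score, printed positive for inhibition, exceeds three library SD while starting fluorescence stays within three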;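 also: channel opened by potassium depolarization with thallium stimulus after 20 min compound exposure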
# KCNQ1 inh valid: reconfirmed blocker of the human KCNQ1 potassium channel; inhibition, % at 10 µM; shares compounds with KCNQ1 block; KCNQ1 cell line, FluxOR thallium flux fluorescence; 93% of 1,600 active;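 active = primary screen active, with duplicate mean exceeding buffer control mean plus 3 SD of buffer wells, cut at about 28% in these data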;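 also: 0% = buffer control ratio and 100% = XE991 inhibitor control ratio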
# CHO KCNQ1 ctr: KCNQ1 inhibitor counter-screen hit in parental CHO cells. shares compounds with KCNQ1 block. parental CHO-K1, FluxOR thallium flux fluorescence ratio; active compounds read low; zero means no signal rise above baseline. fluorescence ratio (Tl flux) at 10 µM. 21% of 1,600 active;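 active = mean of duplicate thallium-flux fluorescence ratios in parental host cells more than 5 SD below the buffer control mean, cut at about 0.38 in these data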;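 also: ratio is peak minus minimum fluorescence divided by baseline fluorescence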
# KCNQ1 ephys val: blocks human KCNQ1 current in automated patch clamp; shares compounds with KCNQ1 block; KCNQ1-CHO cells; calls only at 10 µM; 20% of 490 active;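 active = KCNQ1 current drop exceeding 3 SD of negative control wells, seen in both duplicate runs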;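 also: steady state current during a 2 s step from -80 to +40 mV; negative values mean current inhibition and positive values mean potentiation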
# KCNQ2 spec: selectivity of KCNQ1 inhibitors: inhibition of rat KCNQ2 channel. shares compounds with KCNQ1 block. KCNQ2 cells, FluxOR thallium flux fluorescence. inhibition, % at 10 µM. 71% of 1,600 active;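 active = mean percent inhibition of the KCNQ2 thallium signal more than 5 SD above the buffer-only control wells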;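 also: KCNQ2 expressed in CHO cells; 0% = buffer control wells and 100% = XE-991 inhibitor control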
# KCNQ1-KCNE1 inh: selectivity of KCNQ1 inhibitors: inhibition of human KCNQ1/KCNE1 channel; inhibition, % at 10 µM; shares compounds with KCNQ1 block; KCNQ1/KCNE1 cells, FluxOR thallium flux fluorescence; 77% of 1,600 active;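 active = mean percent inhibition of duplicate wells above the buffer-only control mean plus 3 SD of those controls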;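 also: 0% = buffer only wells and 100% = XE-991 inhibitor control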
# * hit, by the source's call; i = inactive; . = no result given; + = active, no number.
SMILES,KCNK9 inh,KCNK3 block,KCC2 mod,KCNQ1 act,hERG rescue,KCNQ1 block,KCNQ1 inh valid,CHO KCNQ1 ctr,KCNQ2 spec,KCNQ1-KCNE1 inh,others
CC1C=CC=CC=CC=CC=CC=CC=CC(OC2OC(C)C(O)C(N)C2O)CC2OC(O)(CC(O)CC(O)C(O)CCC(O)CC(O)CC(=O)OC(C)C(C)C1O)CC(O)C2C(=O)O (stereo not given),.,i,.,.,.,.,.,.,.,.,
CCC(C)(C)c1ccc(OCC(=O)Nc2ccncc2)cc1,i,i,.,i,-23,8*,138*,0.44,92%*,72%*,KCNQ1 ephys val=i
COC(=O)c1c(C)oc2ccc(N(C(=O)c3ccncc3)S(=O)(=O)c3ccc(C)cc3)cc12,i,i,-0.33,i,-11,i,.,.,.,.,
Cc1ccc(-n2cccn2)c(CN2CCCC(C(=O)c3sccc3C)C2)c1 (stereo not given),i,i,.,i,-17,9*,72*,0.4,99%*,54%*,
O=C(Nc1ccc(OC(F)(F)F)cc1)Oc1ccccc1N1CCCCC1,i,i,0.14,i,-19,9*,82*,0.48,i,40%*,
COc1ccc(N(CC(=O)NCc2ccc(Cl)cc2)S(=O)(=O)c2c(C)n[nH]c2C)cc1,i,i,.,i,-22,7*,58*,0.49,75%*,60%*,
Cc1c(NC(=O)COC(=O)c2cccn2C)c(=O)n(-c2ccccc2)n1C,.,i,.,.,.,.,.,.,.,.,
Cc1ccc(-n2cc(-c3ccccc3)c3c(N4CCOCC4)ncnc32)cc1,i,i,-0.86,i,-12,12*,94*,0.42,107%*,134%*,KCNQ1 ephys val=i
COc1cc(OC)cc(C(=O)NCC(=O)NCc2ccccn2)c1,.,i,.,.,.,.,.,.,.,.,
O=C(COC(=O)c1ccc(NC(=O)C2CC=CCC2C(=O)O)cc1)c1ccccc1 (stereo not given),i,i,.,i,-10,i,.,.,.,.,
Oc1ccccc1N1CCN(c2ncnc3scc(-c4ccccc4)c23)CC1,-8*,i,.,i,-19,6*,112*,0.41,91%*,156%*,KCNQ1 ephys val=i
COc1cccc(C(=O)Nc2ccc3nc(N4CCOCC4)cc(C)c3c2)c1,i,i,-2.2,i,-16,7*,+,0.46,i,i,KCNQ1 ephys val=i
CCOCc1[nH]c(=S)[nH]c(=O)c1Cc1ccc(OCC)cc1,i,i,0.34,i,-2,i,.,.,.,.,
COC(=O)c1c(C)oc2ccc(N(C(=O)c3ccncc3)S(=O)(=O)c3ccc(C)cc3C)cc12,i,i,-1,i,-11,9*,135*,0.39,127%*,131%*,KCNQ1 ephys val=i
COc1ccc(NC2CCCN(C(=O)CCc3cn[nH]c3)C2)cc1 (stereo not given),i,i,.,i,-7,i,.,.,.,.,
CCCCNc1ccc2c3c(cccc13)C(=O)N(CCCC)C2=O,i,i,i,i,-13,24*,+,0.011*,i,i,
CCCc1ccc(C(C)NC(=S)NC2CCCCC2)cc1 (stereo not given),i,i,.,i,-3,6*,46*,0.73,i,i,
CC(=O)Nc1ccc(S(=O)(=O)NC(CSc2ccc(C(=O)O)cc2[N+](=O)[O-])C(=O)O)cc1 (stereo not given),i,i,.,i,-4,i,.,.,.,.,
CC(C)NC(=S)N1CCN(Cc2ccc3c(c2)OCO3)CC1,i,i,0.026,i,-7,i,.,.,.,.,
Cc1ccc(OCC(=O)Nc2cccc(S(=O)(=O)N3CCCCCC3)c2)cc1C,i,i,.,i,-13,7*,96*,0.54,99%*,65%*,KCNQ1 ephys val=i
c1coc(CNc2nc(N3CCCCC3)nc3ccccc23)c1,i,i,-0.47,i,-16,9*,60*,0.38*,72%*,62%*,
Cc1ccc(CCN2C(Nc3ccccc3)=NC[C@@H]2C)cc1,.,i,.,.,.,.,.,.,.,.,
O=C(c1ccc2nc[nH]c2c1)N1CCN(c2ncc(C(F)(F)F)cc2Cl)CC1,i,i,.,i,-9,8*,0,0.58,i,i,
Cc1ccc(S(=O)(=O)N(Cc2ccccc2)Cc2ccco2)cc1,i,i,-0.19,i,-15,7*,96*,0.46,93%*,40%*,KCNQ1 ephys val=i
Cc1ccc(SCCNC(=S)Nc2cc(C)cc(C)c2)cc1,i,i,.,i,-20,9*,69*,0.5,71%*,77%*,
SMILES,KCNK9 inh,KCNK3 block,KCC2 mod,KCNQ1 act,hERG rescue,KCNQ1 block,KCNQ1 inh valid,CHO KCNQ1 ctr,KCNQ2 spec,KCNQ1-KCNE1 inh,others
CCn1c2c(c(=N)c3c1CCC3)CCCC2,i,i,-0.24,i,-4,i,.,.,.,.,
Cc1ccc(C)c(NC(=S)NNC(=O)c2ccc(Br)o2)c1,i,i,.,i,-10,i,.,.,.,.,
CCCC(C(=O)NC1CCCC1)N(Cc1ccccc1)C(=O)c1snc(C(N)=O)c1N (stereo not given),i,i,.,i,-12,i,.,.,.,.,
CC1CN(c2ncnc3c2c(-c2ccccc2)cn3-c2ccc(F)cc2)CC(C)O1 (stereo not given),i,i,-0.4,i,-27,9*,138*,0.42,135%*,138%*,KCNQ1 ephys val=i
Cn1c(=O)c(NCCc2ccccc2)c2c3c(cccc31)C(=O)c1ccccc1-2,i,i,i,i,-44,29*,+,0.004*,i,i,
O=C(NC1CCCC1)c1cc(COc2ccc3ncccc3c2)on1,i,i,0.39,i,-22,8*,91*,0.44,i,i,KCNQ1 ephys val=+
CCCn1c(=O)c(C(=O)NCCc2ccc(OC)cc2)c(O)c2ccccc21,i,i,.,i,-1,9*,93*,0.48,91%*,77%*,KCNQ1 ephys val=i
O=C(COc1ccc(Nc2ccccc2)cc1)Nc1ccncc1,i,i,.,i,-21,8*,94*,0.54,i,i,
CCn1c(SC(C)C(=O)Nc2ccc3c(c2)OCCO3)nnc1C1CC1 (stereo not given),.,i,.,.,.,.,.,.,.,.,
CCCCNc1c2c3c(cccc3n(C)c1=O)C(=O)c1ccccc1-2,i,i,i,i,-38,29*,+,0.013*,i,i,
